Results taken from the EternaBench riboswitch data.

Tested on: MS2 coat protein
Test: apparent Kd, MS2 coat protein; higher = weaker binding; RNA-MaP array; FMN 200 µM where present
Procedure, shortened: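 In 100 mM Tris-HCl pH 7.5, 80 mM KCl, 4 mM MgCl2, BSA, DTT, yeast tRNA and Tween-20, SNAP-549-labelled MS2 coat protein was titrated from 0.7 or 1.5 nM, doubling to 3 µM, over designs transcribed by stalled E. coli RNA polymerase on Illumina sequencing-chip clusters. This was done first without ligand, then with ligand held constant. After green signal was normalised to red-channel RNA signal and control-cluster median Fmax, the apparent Kd was taken as the median of filtered per-cluster binding-curve fits.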

[1] = designed as: OFF switch for flavin mononucleotide, no ligand
[2] = ligand present: flavin mononucleotide, designed as: OFF switch for flavin mononucleotide
[3] = designed as: ON switch for flavin mononucleotide, no ligand
[4] = ligand present: flavin mononucleotide, designed as: ON switch for flavin mononucleotide

| Sequence | apparent Kd [1] [nM] | apparent Kd [2] [nM] | apparent Kd [3] [nM] | apparent Kd [4] [nM] |
| --- | --- | --- | --- | --- |
| CUUUUGUGAGGAUAUCAGUAUUAAAAAAAUAAAAUUACUACUGAGAAGGCACAUGAGGAUCACCCAUGUUCCUC | 32.7 | 168 | – | – |
| UAUCUAUUUAUGGGAUUAGAUUAUGAGGAUAUCAUUUUUUUAUACAUGAGGAUCACCCAUGUUUCUGAGAAGGCAUAUUUAAUA | – | – | 22.2 | 8.12 |
| GAGGCGCUAGCAGGAUAUGUACAUGAGGAUCACCCAUGUAAAUCUUUUUCUGGUGAAGCGCAAGUAUAGAAGGGCUAACGCUGG | 9.07 | 18.8 | – | – |
| UUCCUCAUAACAUGAGGAUCACCCAUGUAUUAAUAGAUAACUGAGGAUAUACUAAUAAUGUUUAUGUAGAAGGCAGAUACAGAU | 49.6 | 106 | – | – |
| AAAGGCCAAGGAUAUACAUGAGGAUCACCCAUGUCGAGUCCCGGGCAUGUAAGUUGGUGUAGAAGGUGGAAGAA | 13.4 | 13.5 | – | – |
| GUUGAAGUCACAGGAUAUACGUCGUCUGUUGCCGUAGAAGGGUGAACUCAGCCUGACCGUGACAUGAGGAUCACCCAUGUGACC | – | – | 15.3 | 19.6 |
| CAGUACUGAGGAUAUACAUGAGGAUCACCCAUGUAUUCCAGCUAGGAAACUAGCACAUGUAGAAGGCAGUACUG | 14.2 | 31.1 | – | – |
| GACAUGAGGAUCACCCAUGUCCAUGCAAGAGUAGUUGAGACCAGAAGGACCGUGCGGAAUGCAGGGUAGGAUAUGGAGCCCUCA | – | – | 36.8 | 9.38 |
| AUAAUUUUAUAAUUCUUUUUAUUCAGAAGGCAUAACAUGAGGAUCACCCAUGUAAAUUAAUGUUAUGAGGAUAUGAUUUGGUUA | 22.5 | 118 | – | – |
| AAUAUGAGCUGGAAUAAACUCAAAACAUGAGGAUCACCCAUGUAGGAUAUCAGCACGAUAAGUGCUGAGAAGGACAACCAGCUC | 13.8 | 15.5 | – | – |
| CUGAGCUGAGGAUAUACAUGAGGAUCACCCAUGUGGGCCUGCGAGGUUACUUGCACAUGUAGAAGGCAGUUCGG | 136 | 17.2 | – | – |
| ACCAUUUACUAAUCCUCUAUACAUGAGGAUCACCCAUGUUUUGAGGAUAUCAGCGUGAAACACGCUGAGAAGGCAAAACAUUCG | 73.5 | 104 | – | – |
| GGAUCGAGUGUGAGGAUAUACCUAUGGAUACAUAGGUAGAAGGCACAUGAGGAUCACCCAUGUGUUCCCGGUCC | 43.4 | 368 | – | – |
| UUUUAACAUGAGGAUCACCCAUGUGAGGAUAUCGAUAUUUUUAUUAAUAUUAAUAAAACGAGAAGGCACAUUUU | – | 90.2 | – | – |
| GCAGUGUCAGGAUAUAGUUCGAGUUCGGAAAUGAGCUUGAGCUAGAAGGGACAUGAGGAUCACCCAUGUGCUGU | 38 | 83.2 | – | – |
| UGUCGGAGCAGAGGAUAUUACAUGAGGAUCACCCAUGUAUGAACCAAUAGCUGGAAACAGCAAUGUAAGAAGGCUGCUCCUACA | 12.5 | 147 | – | – |
| AUCAUCUUAUCAGGAUAUGCGUGUCGACGAAAGUAGACAAUCUUGAUAACAUGAGGAUCACCCAUGUAGAAGGGAUGAGAUGAU | 46.6 | 40.2 | – | – |
| UGGUCAUGAUCAGGAUAUUAACAUGGGCUACAUUAAGAAGGGAUAGUGAGAUGCGAACUGAACGACAUGAGGAUCACCCAUGUA | – | – | 51.9 | 35.8 |
| CAACUGUGAGGAUAUGGUGAGUAGUGCCUGAGCGCUGCUCACCAGAAGGCACAUGAGGAUCACCCAUGUAUAAC | 42.9 | 176 | – | – |
| UGUCGGAGCAGAGGAUAUACAUGAGGAUCACCCAUGUAAUAAAGUGAAGCCUGGAAACAGGCAAUGUAGAAGGCUGCUCCGACA | 29.9 | 249 | – | – |
| UAUUUUAACUAAGGAUAUCUGUAUUAUGUUGAAACAUGAGGAUCACCCAUGUUCAUGAUAUUAUAGGAGAAGGUAGAUGAAUAA | – | – | 6.75 | 6.01 |
| CGUUUAUUUAUUGGAUUAUAUUAUGAGGAUAUCAAUAUUUAUUACAUGAGGAUCACCCAUGUUAAUGAGAAGGCAUAAUUAACG | – | – | 9.99 | 6.68 |
| CUAGACAGAUCAGGAUAUCAUCGCAUGGUGCAUCCCUGUGAUUACAUGAGGAUCACCCAUGUGCAUGAGAAGGGAUUACUAUGU | 46.5 | 13.1 | – | – |
| AAUUACAGAGGAUAUGCGCGGUAAAACAUGAGGAUCACCCAUGUGAUACCUGCAUGACCGGCAGAAGGCUGCGUUU | 22.3 | 108 | – | – |

| Sequence | apparent Kd [1] [nM] | apparent Kd [2] [nM] | apparent Kd [3] [nM] | apparent Kd [4] [nM] |
| --- | --- | --- | --- | --- |
| UGAUAGGACAGAGGAUAUACGGAUAGGAUCUACUAUCCUCCUUAAAUAACAUGAGGAUCACCCAUGUAGAAGGCUGUCCUAUCU | 17.2 | 39 | – | – |
| UUUUUACGAGGAUAUCGUUUUUUUCACAUGAGGAUCACCCAUGUUGUUUAUGUUUCGUUUCGAGAAGGCGUUUGUU | 28.2 | 22.1 | – | – |
| UGUGUUAUCGGAGGAUAUCGAUAUCAAACAUGAGGAUCACCCAUGUUGAGGAUCACACAUGUCCACGAGAAGGCCGACGUAGUG | – | – | 7.12 | 7.23 |
| UUAUUAUAUGUAGGAUAUGCAUAUUAUUAUUAUGCAGAAGGACAUGAGGAUCACCCAUGUAUAUUAUUAUUAUAUAUUAUAUGU | 41.2 | 86.1 | – | – |
| UCGGCGCGAGGAUAUGCGGCUGGUGCUUCGGGCCCUCGCGUACAUGAGGAUCACCCAUGUAGAAGGCGCGCCGC | 32.2 | 38.6 | – | – |
| UGAUAACAUGUAGGAUAUCCAGCAUUGACCAUCGGAGAAGGACAUGAGGAUCACCCAUGUACCGAUACAAUGGGAUAUGGGAAU | 20.1 | 27.2 | – | – |
| GGUACUCAAAGAGUACCAAUACGUACAUGAGGAUCACCCAUGUAGGAUAUGCUACUCAAAGAGUAGCAGAAGGACAUGUGCCUA | 12.7 | 31 | – | – |
| AAAAGCUCAGGAUAUACGGUCUGUUGUUGAAAAAGUAAAAAACAUGAGGAUCACCCAUGUAGAAGGGAGCGAAA | 67.3 | 159 | – | – |
| UGGUACAUCGGAGGAUAUCAUGUAGAGACAUGAGGAUCACCCAUGUCGAUGGAGACAUCGGAGAUUGAGAAGGCCGAUGUACCU | – | – | 109 | 22.2 |
| CUUCAAGAUGUGAGGAUAUCGCCGAUGAGGAUAGUUGAGAAGGUACAUGAGGAUCACCCAUGUAGGCUGGGUUU | 31.9 | 42.1 | – | – |
| GCGGAGAUACAGAAGGGAUAAGCCCUGGGCUAGUCAGGAUAUGUACGACGCAUCGUACAUGAGGAUCACCCAUGUAGCCGCUUG | – | – | 322 | 162 |
| CGGCGGAAAGGAUAUGCAGAAAUAUCAAAAUGUGGGCCACGACAUGAGGAUCACCCAUGUAGAAGGUUCAGCCG | 15.5 | 12.7 | – | – |
| UAUAAGAACGAAGGAUAUGGUUACAUGAGGAUCACCCAUGUAUUAAUAUUGAUCUAUUUUUAUAACCAGAAGGUCGAGAGUAAA | 27.4 | 39.7 | – | – |
| CGUGUUAACGAAGGAUAUGGAUACAUGAGGAUCACCCAUGUAUAUUUUGUGAUCUUGUUUAAGAUCCAGAAGGUCGUAUACACG | 33.8 | 84.7 | – | – |
| ACACAUGAGGAUCACCCAUGUAGCUGGCGUCUGCGCCAGCCACAGGAUAUACGGCUACACAAGCCGUAGAAGGGUGAUAAACAC | – | – | 62.9 | 27.2 |
| CGCAACUCAGAUCUUUUGAACAUGAGGAUCACCCAUGUAUUGAGAAGGAGGAAGAAGAGAGAUUCCUAGGAUAUCAGAGUUGCG | 5.95 | 5.81 | – | – |
| UUGAGGCACCAGAAGGACAUGAGGAUCACCCAUGUAGGAUAUGGGCAAGCCGACGUGCGCAGAUUGCUUAGUUGGGUAUCUUCU | – | – | 43.2 | 10.4 |
| CCGACAUGAGGAUAUCCAUCUGGAUCAGACUAGAUCCUGAUGGAGAAGGCACAUGAGGAUCACCCAUGUUACGG | 373 | 89.1 | – | – |
| AGUCGGAGCAGAGGAUAUACAUGAGGAUCACCCAUGUAAAUGGAAUAAGCCUGGAAACAGGCAAUGUAGAAGGCUGCUCCGACA | 75 | 716 | – | – |
| GGACAUUUACAGAAGGGCAAGCUCGAAAGCGGAGAACGCGAACGAGCUUGCAGGAUAUGUUGAACAUGAGGAUCACCCAUGUCU | – | – | – | 7.08 |
| AACUGAGCCCAAGGAUAUCCUCACUUCCACUACAUGAGGAUCACCCAUGUCAGAUCGUCUGUGUAGGAGAAGGUGGUGUACAUG | – | – | 330 | 623 |
| ACCCGCAAACGUUGGAAUCGUAAGAGAAGGUGGACAUGAGGAUCACCCAUGUGCAUCCUGCGUUCCAAGGAUAUCUUACUGAAU | 10.9 | 48 | – | – |
| UACAAUCUAUCUGAGGAUAUCAUGAUUAUAACAUGAGGAUCACCCAUGUGCAGGAAAACUGCAUAUGAGAAGGCAGAUAGAUUGU | – | – | 611 | 98 |
| GUCCUCUCUGAGGAUAUUAUCCGGUCCGAUUGAUAAGAAGGCAGUACAUGAGGAUCACCCAUGUGGGUUGUCUG | 62.6 | 170 | – | – |
